Measurements as given in ChEMBL document CHEMBL1154743, “A novel potent nicotinamide phosphoribosyltransferase inhibitor synthesized via click chemistry” (J Med Chem, 2010).
pIC50: −log10 of the molar value.

Experiments:
RXF 393 = assay: Growth inhibition of human RXF393 cells by sulforhodamine B assay; assay type: functional
MDA-MB-435 = assay: Growth inhibition of human MDA-MB-435 cells by sulforhodamine B assay; assay type: functional
HCC 2998 = assay: Growth inhibition of human HCC2998 cells by sulforhodamine B assay; assay type: functional
SW-620 = assay: Growth inhibition of human SW620 cells by sulforhodamine B assay; assay type: functional
TK-10 = assay: Growth inhibition of human TK10 cells by sulforhodamine B assay; assay type: functional
OVCAR-5 = assay: Growth inhibition of human OVCAR5 cells by sulforhodamine B assay; assay type: functional
HT-29 = assay: Growth inhibition of human HT-29 cells by sulforhodamine B assay; assay type: functional
[1] = Growth inhibition of human […] cells by sulforhodamine B assay; assay type: functional
EKVX = assay: Growth inhibition of human EKVX cells by sulforhodamine B assay; assay type: functional
CAKI-1 = assay: Growth inhibition of human Caki1 cells by sulforhodamine B assay; assay type: functional
NCI-H460 = assay: Growth inhibition of human NCI-H460 cells by sulforhodamine B assay; assay type: functional
SNB-19 = assay: Growth inhibition of human SNB19 cells by sulforhodamine B assay; assay type: functional
NCI-H522 = assay: Growth inhibition of human NCI-H522 cells by sulforhodamine B assay; assay type: functional
SH-SY5Y [2] = assay: Cytotoxicity against human SH-SY5Y cells assessed as reduction of total cellular NAD(P) level; assay type: functional, cell-based
SF-268 = assay: Growth inhibition of human SF268 cells by sulforhodamine B assay; assay type: functional
IGROV-1 = assay: Growth inhibition of human IGROV1 cells by sulforhodamine B assay; assay type: functional
SN12C = assay: Growth inhibition of human SN12C cells by sulforhodamine B assay; assay type: functional
A498 = assay: Growth inhibition of human A498 cells by sulforhodamine B assay; assay type: functional
SK-OV-3 = assay: Growth inhibition of human SKOV3 cells by sulforhodamine B assay; assay type: functional
SH-SY5Y [3] = assay: Cytotoxicity against human SH-SY5Y cells assessed as cell viability after 48 hrs by MTT assay relative to control; assay type: functional
Procedure, shortened: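 SH-SY5Y cells incubated with compound for 48 h and viability measured by MTT. Values are mean ± SEM of 8-12 determinations.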

MDA-MB-468 = assay: Growth inhibition of human MDA-MB-468 cells by sulforhodamine B assay; assay type: functional
CCRF-CEM = assay: Growth inhibition of human CCRF-CEM cells by sulforhodamine B assay; assay type: functional
OVCAR-3 = assay: Growth inhibition of human OVCAR-3 cells by sulforhodamine B assay; assay type: functional
DU-145 = assay: Growth inhibition of human DU145 cells by sulforhodamine B assay; assay type: functional
UACC-257 = assay: Growth inhibition of human UACC257 cells by sulforhodamine B assay; assay type: functional
HCT-15 = assay: Growth inhibition of human HCT15 cells by sulforhodamine B assay; assay type: functional
HCT-116 = assay: Growth inhibition of human HCT116 cells by sulforhodamine B assay; assay type: functional
[4] = read-out: LC50 (the source's name)

Work on `O=C(CCCCCCCn1cc(-c2cccnc2)nn1)Nc1ccccc1-c1ccccc1` yielded a GI50 (RXF 393) of 100 µM, a TGI (RXF 393) greater than 100 µM and a CC50 (RXF 393; [4]) greater than 100 µM. The GI50 (MDA-MB-435) was 399 nM, the TGI (MDA-MB-435) was 13.3 µM and the CC50 (MDA-MB-435; [4]) was greater than 100 µM. The GI50 (HCC 2998) was 700 nM, the TGI (HCC 2998) was greater than 100 µM and the CC50 (HCC 2998; [4]) was greater than 100 µM. It also gave a GI50 (SW-620) of 61.5 nM, a TGI (SW-620) greater than 100 µM and a CC50 (SW-620; [4]) greater than 100 µM. It also gave a GI50 (TK-10) of 18.2 µM, a TGI (TK-10) greater than 100 µM and a CC50 (TK-10; [4]) greater than 100 µM. The GI50 (OVCAR-5) was 268 nM, the TGI (OVCAR-5) was greater than 100 µM and the CC50 (OVCAR-5; [4]) was greater than 100 µM. For the same compound, the GI50 (HT-29) was 460 nM, the TGI (HT-29) was greater than 100 µM and the CC50 (HT-29; [4]) was greater than 100 µM. For the same compound, the GI50 [1] was 913 nM, the TGI [1] was 60.6 µM and the CC50 [1, 4] was greater than 100 µM. It also gave a GI50 (EKVX) of 8.46 µM, a TGI (EKVX) greater than 100 µM and a CC50 (EKVX; [4]) greater than 100 µM. The GI50 (CAKI-1) was 776 nM, the TGI (CAKI-1) was greater than 100 µM and the CC50 (CAKI-1; [4]) was greater than 100 µM. The GI50 (NCI-H460) was 724 nM, the TGI (NCI-H460) was greater than 100 µM and the CC50 (NCI-H460; [4]) was greater than 100 µM. It also gave a GI50 (SNB-19) of 450 nM, a TGI (SNB-19) greater than 100 µM and a CC50 (SNB-19; [4]) greater than 100 µM. It also gave a GI50 (NCI-H522) of 91.4 nM, a TGI (NCI-H522) greater than 100 µM and a CC50 (NCI-H522; [4]) greater than 100 µM. The pIC50 (SH-SY5Y [2]) was 8.52, the GI50 (SF-268) was 24.7 µM and the TGI (SF-268) was greater than 100 µM. It also gave a CC50 (SF-268; [4]) greater than 100 µM, a GI50 (IGROV-1) of 272 nM and a TGI (IGROV-1) greater than 100 µM. The CC50 (IGROV-1; [4]) was greater than 100 µM, the GI50 (SN12C) was 42.6 nM and the TGI (SN12C) was greater than 100 µM. It also gave a CC50 (SN12C; [4]) greater than 100 µM, a GI50 (A498) of 15.9 µM and a TGI (A498) greater than 100 µM. For the same compound, the CC50 (A498; [4]) was greater than 100 µM, the GI50 (SK-OV-3) was 20.5 µM and the TGI (SK-OV-3) was greater than 100 µM. The CC50 (SK-OV-3; [4]) was greater than 100 µM, the Activity (SH-SY5Y [3]) was 24% and the GI50 (MDA-MB-468) was 7.34 µM. The TGI (MDA-MB-468) was greater than 100 µM, the CC50 (MDA-MB-468; [4]) was greater than 100 µM and the GI50 (CCRF-CEM) was 3.28 µM. It also gave a TGI (CCRF-CEM) greater than 100 µM, a CC50 (CCRF-CEM; [4]) greater than 100 µM and a GI50 (OVCAR-3) of 5.19 µM. It also gave a TGI (OVCAR-3) greater than 100 µM, a CC50 (OVCAR-3; [4]) greater than 100 µM and a GI50 (DU-145) of 702 nM. For the same compound, the TGI (DU-145) was greater than 100 µM, the CC50 (DU-145; [4]) was greater than 100 µM and the GI50 (UACC-257) was 13.3 µM. For the same compound, the TGI (UACC-257) was 30.3 µM, the CC50 (UACC-257; [4]) was 69.3 µM and the GI50 (HCT-15) was 257 nM. It also gave a TGI (HCT-15) greater than 100 µM, a CC50 (HCT-15; [4]) greater than 100 µM and a GI50 (HCT-116) of 40.3 nM. It also gave a TGI (HCT-116) greater than 100 µM and a CC50 (HCT-116; [4]) greater than 100 µM.
